# Laboratory results published in PubChem BioAssay.
# Calls of active or inactive are those of the source.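 The calls were made as follows, unless noted: active = viability at or below 30% in both replicate assays; inconclusive = viability at or below 30% in just one of the two assays; inactive = the rest.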
# How the values were obtained:
# [1] = HUVEC growth inhibition – cell-based, human, primary screen (AID 575); conditions: HUVEC proliferation, CellTiter-Glo luminescence, 72 h; at 10 µM; stronger effect = lower value;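 also: 100% = median of untreated cell wells with 0.1% DMSO on each plate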
# How it was run: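 System – primary HUVEC, no more than 12 passages · Medium – Low-serum (2% FBS) EBM, supplemented · Times – 72 h exposure, 37 °C, 5% CO2, 30 min RT equilibration · Measured by – luminescent ATP assay · Read-out – % viability relative to median vehicle-well signal on each plate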
# [2] = growth inhibitors of H69AR lung tumor, primary screen, human, duplicate replicates (AID 580;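 active = viability at or under a set limit in both replicates, limit being median viability minus 3 SD, cut at about 48% in these data, passing the limit was not always enough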;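 also: 100% = mean luminescence of untreated wells and 0% = no signal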); conditions: H69AR lung tumor cells viability, ATP luminescence, 72 h; at 10 µM; stronger effect = lower value
# [3] = reversal of MRP1-mediated doxorubicin resistance, pilot screen, H69AR cells, doxorubicin co-treatment (AID 601;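 active = viability loss from added drug above about 55%, and viability with drug at most 40%, in both replicates, limit read from the data, passing the limit was not always enough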); conditions: CellTiter-Glo, 72 h, at 10 µM; for differential viability (reversal): stronger effect = higher value
# [4] = 384-well plate pilot, post-Golgi transport modulator project, inhibition of yeast transport mutant growth (AID 636; in the data active = inhibition above about 31%); conditions: absorbance 615 nm, about 18 h, stronger effect = higher value
# [5] = growth suppression of yeast trafficking mutant, preliminary HTS, modulators of trafficking downstream of Golgi apparatus project, 1536-format plate, OD 615 nm (AID 637; in the data active = inhibition above about 30%); conditions: yeast transport mutant growth, absorbance 615 nm, 18 h; stronger effect = higher value
# [6] = H69AR cells + 2 uM doxorubicin, measured here: viability with 2 uM doxorubicin, stronger effect = lower value
# [7] = H69AR cells, compound alone cytotoxicity
SMILES,viability [1],viability [2],differential viability (reversal) ([3]; H69AR cells + 2 uM doxorubicin),"viability [3, 6]","viability [3, 7]",inhibition [4],inhibition [5]
O=C(O)CCc1ccc(-c2cccs2)n1NC(=O)c1ccco1,105% (inactive),96.8% (inactive),8.25% (inactive),88.5%,96.8%,0.39% (inactive),9.05% (inactive)
COc1cccc(Nc2c(F)c(F)c(F)c(F)c2C(=O)O)c1,92.2% (inactive),99.7% (inactive),9.22% (inactive),90.5%,99.7%,-5.84% (inactive),-1.27% (inactive)
CCN(CC(=O)Nc1c(C(=O)OC)[nH]c2ccccc12)c1ccc2c(c1)OCO2,67.8% (inactive),72% (inactive),-6.82% (inactive),78.8%,72%,-5.2% (inactive),-2.22% (inactive)
CCC1Cc2c(nc3c4c(nc(N5CCOCC5)c(C#N)c24)NC(C)=N3)O1 (stereo not given),94% (inactive),88.3% (inactive),6.83% (inactive),81.5%,88.3%,-2.99% (inactive),4.76% (inactive)
CN(CC(=O)Nc1ccncc1)S(=O)(=O)c1ccccc1,110% (inactive),95.8% (inactive),11.9% (inactive),83.9%,95.8%,-7.63% (inactive),-0.63% (inactive)
CCOc1ccc(C(=O)Nc2cc(C)on2)cc1OCC,90.1% (inactive),89.9% (inactive),0.35% (inactive),89.6%,89.9%,-4.87% (inactive),3.17% (inactive)
Nc1c(C(=O)NCCN2CCOCC2)c2nc3ccccc3nc2n1-c1ccc2c(c1)OCO2,51.9% (inactive),18.1% (active),-8.75% (inactive),26.8%,18.1%,-6.27% (inactive),6.19% (inactive)
O=c1oc(-c2ccco2)nc2ccccc12,92.6% (inactive),91% (inactive),4.72% (inactive),86.2%,91%,-0.78% (inactive),-2.22% (inactive)
Cc1nc2ccc(NC(=O)NCc3ccco3)cc2s1,103% (inactive),90.6% (inactive),7.41% (inactive),83.2%,90.6%,-4.67% (inactive),9.37% (inactive)
CC(C)OC(=O)CSc1nnc(-c2ccccn2)n1-c1ccccc1,87.3% (inactive),92.1% (inactive),-2.68% (inactive),94.8%,92.1%,-1.87% (inactive),-9.52% (inactive)
CC(C)c1ccc(-c2nc(N3CCOCC3)[nH]c(=O)c2C#N)cc1,79.3% (inactive),98% (inactive),1.58% (inactive),96.4%,98%,-6.4% (inactive),3.33% (inactive)
CCOc1ccc(OCc2cccc(C(=O)N3CCCC3)c2)cc1,110% (inactive),92.9% (inactive),6.89% (inactive),86%,92.9%,-4.13% (inactive),-3.49% (inactive)
CC(=O)Nc1cccc(NC(=O)CSc2nnnn2C(C)C)c1,97.5% (inactive),99.2% (inactive),14.7% (inactive),84.5%,99.2%,-8.03% (inactive),4.13% (inactive)
O=C1CNCc2[nH]c3ccccc3c2N1c1ccccc1,94.2% (inactive),94.8% (inactive),-1.22% (inactive),96%,94.8%,-3.95% (inactive),1.27% (inactive)
CC(Sc1nnc(-c2cc3ccccc3o2)n1-c1ccccc1)C(=O)O (stereo not given),90.9% (inactive),95.1% (inactive),1.61% (inactive),93.5%,95.1%,-5.84% (inactive),2.38% (inactive)
CCCCC(CC)Cn1c2nc3ccccc3nc2c2c(=N)oc(C)nc21 (stereo not given),3.36% (active),1.91% (active),-0.33% (inactive),2.24%,1.91%,-2.63% (inactive),1.59% (inactive)
COc1ccc(N2CCN(C(=O)CN3C(=O)C4CC=CCC4C3=O)CC2)cc1 (stereo not given),99.7% (inactive),94.6% (inactive),3.03% (inactive),91.5%,94.6%,2.47% (inactive),14.8% (inactive)
COc1ccc(NC(=O)N2CCC(O)(c3cccnc3)CC2)c(OC)c1,83.6% (inactive),98.4% (inactive),12.3% (inactive),86.1%,98.4%,-1.43% (inactive),-1.11% (inactive)
Cc1cc(NC(=O)c2ccc(Cl)cc2)no1,96.1% (inactive),87.5% (inactive),5.82% (inactive),81.7%,87.5%,2.86% (inactive),18.2% (inactive)
O=C(Nc1ccccc1C(=O)N1CCOCC1)c1ccncc1,96.4% (inactive),101% (inactive),7.54% (inactive),93.6%,101%,-1.43% (inactive),-2.22% (inactive)

SMILES,viability [1],viability [2],differential viability (reversal) ([3]; H69AR cells + 2 uM doxorubicin),"viability [3, 6]","viability [3, 7]",inhibition [4],inhibition [5]
Cn1c(=O)c2ncn(CC(=O)NCCOc3ccccc3)c2n(C)c1=O,108% (inactive),91.9% (inactive),7.6% (inactive),84.2%,91.9%,0.39% (inactive),5.71% (inactive)
CN(c1cccc(NC(=O)COc2ccccc2)c1)S(C)(=O)=O,108% (inactive),96% (inactive),-3.07% (inactive),99%,96%,4.47% (inactive),0.32% (inactive)
O=C(O)C1CC=CCC1C(=O)Nc1cccc(C(=O)N2CCCCC2)c1 (stereo not given),107% (inactive),91.9% (inactive),7.67% (inactive),84.2%,91.9%,-5.2% (inactive),9.21% (inactive)
CC(C)NC(=O)c1ccccc1NC(=O)c1ccccc1N(C)S(C)(=O)=O,103% (inactive),88.9% (inactive),-4.12% (inactive),93%,88.9%,-7.37% (inactive),1.9% (inactive)
COc1ccc(N(CC(=O)Nc2ccc(F)c(Cl)c2)S(=O)(=O)c2c(C)noc2C)cc1,93.8% (inactive),81.5% (inactive),-7.84% (inactive),89.3%,81.5%,-1.07% (inactive),-6.83% (inactive)
CC1(C)NC(=O)N(CCCOc2ccc(Br)cc2Cl)C1=O,86% (inactive),89.7% (inactive),15.5% (inactive),74.3%,89.7%,-3.82% (inactive),4.29% (inactive)
COc1ccccc1CN(Cc1nc2ccccc2c(=O)[nH]1)C(=O)Nc1ccccc1,89.4% (inactive),86.6% (inactive),-3.29% (inactive),89.9%,86.6%,-4.61% (inactive),-4.13% (inactive)
COc1ccccc1N(CN1CCCC1=O)C(=O)c1c(F)cccc1Cl,95% (inactive),97.5% (inactive),-0.095% (inactive),97.6%,97.5%,-5.2% (inactive),-0.32% (inactive)
Cc1cc(=O)[nH]c2c1cnn2Cc1ccccc1,116% (inactive),98.9% (inactive),5.01% (inactive),93.9%,98.9%,-1.97% (inactive),-3.33% (inactive)
O=P1(O)C=C(c2ccccc2)NC(c2ccccc2)=C1,108% (inactive),91.7% (inactive),-4.4% (inactive),96.1%,91.7%,-4.93% (inactive),0.48% (inactive)
CCOC(=O)c1c(C)oc2ccc(O)c(CN(C)C)c12,77.4% (inactive),87.3% (inactive),3.6% (inactive),83.7%,87.3%,-6.1% (inactive),2.22% (inactive)
CCS(=O)(=O)c1ccc(S(=O)(=O)CC)s1,104% (inactive),104% (inactive),0.02% (inactive),104%,104%,-2.73% (inactive),-1.59% (inactive)
COc1cc(CN2CCC(C(=O)NC3CCCC3)CC2)ccc1O,109% (inactive),94.7% (inactive),9.49% (inactive),85.2%,94.7%,-4% (inactive),0.79% (inactive)
c1ccc(OCc2nc3ccccc3[nH]2)cc1,85.4% (inactive),92.2% (inactive),1.59% (inactive),90.6%,92.2%,-3.6% (inactive),-4.13% (inactive)
CCOC(=O)c1ccc(NC(=O)Nc2ccn(C)n2)cc1,101% (inactive),91.2% (inactive),4.49% (inactive),86.7%,91.2%,-6.27% (inactive),1.75% (inactive)
Cc1c(NC(=O)C2CCCNC2=O)c(=O)n(-c2ccccc2)n1C (stereo not given),107% (inactive),107% (inactive),-0.405% (inactive),107%,107%,-2.24% (inactive),3.33% (inactive)
Cc1c(O)c(CN2CCCCC2)cc2c3c(c(=O)oc12)CCC3,103% (inactive),82.2% (inactive),-0.59% (inactive),82.8%,82.2%,-6.84% (inactive),5.08% (inactive)
C=CCn1c(=O)c(C(=O)Nc2ccccc2C(=O)OCC)c(O)c2ccccc21,84.3% (inactive),33% (active),-26.9% (inactive),60%,33%,-7.2% (inactive),6.83% (inactive)
C=C(C)COc1ccc(-c2n[nH]c(C)c2-c2ccccc2)c(O)c1,2.96% (active),21.1% (active),7.88% (inactive),13.2%,21.1%,-1.69% (inactive),9% (inactive)
COc1cccc(/C(O)=C2/C(=O)C(=O)N(CCN3CCOCC3)C2c2cccnc2)c1 (stereo not given),98.9% (inactive),93.6% (inactive),0.755% (inactive),92.8%,93.6%,2.99% (inactive),-3.02% (inactive)
